For one molecule, Activity, inhibition in vivo and viability results are on record in ChEMBL document CHEMBL4422671, “New Quinolylnitrones for Stroke Therapy: Antioxidant and Neuroprotective ( Z)- N- tert-Butyl-1-(2-chloro-6-methoxyquinolin-3-yl)methanimine Oxide as a New Lead-Compound for Ischemic Stroke Treatment” (J Med Chem, 2019).

Usually inhibition in vivo stands for the change of the read-out against control, counted positive when it falls.

The structures appear in SMILES notation. Active and inactive are the calls of the source. The rule behind the calls is not given here.

Data set [1] is described as follows: Cytotoxicity in oxygen-glucose deprivation-induced Sprague-Dawley rat primary neuronal cells assessed as reduction in cell viability at 250 uM pretreated for 24 hrs followed by OGD challenge for 4 hrs and measured after 24 hrs of recovery period post OGD measured by MTT assay. As to conditions: primary neuron. The data set is classed as cell-based. The procedure, abridged: (§1)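 Rat cortical neuron cultures (E16–17 Sprague-Dawley, 6–7 days in vitro) treated with compound (1–250 µM range) 24 h before 4 h OGD at <0.1% O2, 37 °C. Cells then recovered 24 h under normoxia with glucose. Viability by MTT absorbance at 595/690 nm, relative to untreated control.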
For orientation: Tetrazolium assays rely on reduction of a dye to a coloured formazan, in cell work by metabolically active cells.

Data set [2] can be described thus: Antioxidant activity assessed as DPPH free radical scavenging activity at 0.1 mM measured after 20 to 60 mins. The data set is classed as functional. In short, it runs like this: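 DPPH 0.1 mM in absolute ethanol with compound at 0.1 mM final (from DMSO). Absorbance at 517 nm recorded after 20 and 60 min at rt. NDGA as standard.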
Data set [3] concerns Rattus norvegicus. Put plainly: Antiinflammatory activity in Fisher 344 rat model of carrageenan-induced edema assessed as inhibition of carrageenan-induced paw edema at 0.01 mmol/kg, ip dosed simultaneously with carrageenan injection relative to control. As to conditions: Fisher 344, ip. The data set is classed as functional. In short, it runs like this: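 Fisher 344 rats (150–200 g), both sexes. Edema was induced by intradermal injection of 0.1 mL 2% carrageenan in water into the right hind paw. Compound was suspended in water with a few drops of Tween 80. Rats were euthanized 3.5 h later. The injected-minus-uninjected paw weight difference was compared with water or Tween-water controls as % inhibition. Mean of two experiments, n = 6 each.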
A general note: The carrageenan paw model is a standard test of acute inflammation.

The test system of data set [4] is Primary neuron. In words: Neuroprotective activity against oxygen-glucose deprivation-induced cell death in Sprague-Dawley rat primary neuronal cells assessed as increase in cell viability at 10 uM pretreated for 24 hrs followed by OGD challenge for 4 hrs and measured after 24 hrs of recovery period post OGD measured by MTT assay. The data set is classed as functional, cell-based. The procedure, abridged:
as §1

The nature of data set [5]: Antioxidant activity assessed as hydroxyl radical scavenging activity at 0.1 mM measured after 30 mins. Format: functional. The procedure, abridged:
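Hydroxyl radicals from Fe3+/ascorbic acid: EDTA 0.1 mM, Fe3+ 167 μM, DMSO 33 mM, compound 0.1 mM and ascorbic acid 10 mM in 50 mM phosphate buffer pH 7.4. Incubated 37 °C for 30 min, stopped with 17% w/v TCA. Read-out is inhibition of formaldehyde formation, given as % scavenging. Trolox as reference.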

Data set [6] has as its system Primary neuron. In words: Neuroprotective activity against oxygen-glucose deprivation-induced ischemia in Sprague-Dawley rat primary neuronal cells assessed as reduction in ROS generation at 10 to 250 uM measured after 2 hrs of recovery post OGD by fluorometric assay. The data set is classed as functional, cell-based. In short, it runs like this: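 Primary rat cortical neurons exposed to 4 h OGD; compound added at onset of recovery together with a cell-permeable ROS probe. Fluorescence (ex 490/em 535 nm) read after 2 h recovery and expressed as % of control. Mean of four independent experiments.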

Data set [7] has as its system Mus musculus. Put plainly: Neuroprotective activity in C57BL/6 mouse model of ischemia-induced cerebral ischemia model assessed reduction in neuronal cell death in hippocampal CA1 region at 1.5 mg/kg, ip administered at onset of reperfusion period and measured at 5 days reperfusion post ischemia by Fluoro-Jade-staining assay based relative to control. The data set is classed as functional. More on the design: scale not given: the % may be the effect or the level left.

Data set [8] in a line: Neuroprotective activity against oxygen-glucose deprivation-induced cell death in Sprague-Dawley rat primary neuronal cells assessed as cell viability at 250 uM treated at onset of recovery period and measured at 24 hrs of recovery by MTT assay relative to control. The data set is classed as functional. The conditions noted are these: Primary neuron, read-out: Activity. The procedure, abridged: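 Rat cortical neurons from E16–17 Sprague-Dawley embryos, used at 6–7 days in serum-free medium. OGD: glucose-free medium bubbled with 95% N2/5% CO2, <0.1% O2, 6.5% CO2, 37 °C, 4 h. Compound added at start of 24 h normoxic recovery. Viability by MTT (0.2 mg/mL, 1.5 h), lysis with HCl/SDS, read at 595/690 nm, relative to 100% control. Four to eight culture batches, each in quadruplicate.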

In data set [9] the test system is Mus musculus. Put plainly: Neuroprotective activity in C57BL/6 mouse model of transient middle cerebral artery occlusion-induced ttransient focal cerebral ischemia assessed decrease in motor deficit at 2 mg/kg, ip measured after 24 hrs post dose by grip strength Test. Format: functional, organism-based. In short, it runs like this: (§2)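 Male C57BL/6 mice (9–12 weeks) under isoflurane. Distal MCA compressed 60 min with a needle, occlusion confirmed by laser-Doppler; buprenorphine given sc. Compound given ip at reperfusion onset. Grip strength recorded at 24 and 48 h versus presurgery. Infarct area/volume measured at 48 h from TTC-stained 1 mm coronal sections. n = 8 per group.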

Data set [10] in a line: Antiinflammatory activity assessed as NO release at 100 uM after 60 mins in presence of L-cysteine by Griess reagent-based relative to control. Format: functional. In short, it runs like this:
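NO-release test: compound at 100 μM final (from DMSO) in 50 mM phosphate buffer pH 7.4 containing 1 mM L-cysteine, 60 min at 37 °C. Reaction mixture then treated with Griess reagent, left 10 min at rt, absorbance read at 540 nm. Sodium nitroprusside as standard. Mean of three to four determinations.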
For orientation: Nitrite, measured by Griess reagent, commonly stands in for NO production.

Data set [11] can be described thus: Antioxidant activity assessed as inhibition of linoleic acid peroxidation activity at 10 uL. The data set is classed as functional. More on the design: scale not given: the % may be the effect or the level left. The procedure, abridged:
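AAPH-initiated peroxidation of sodium linoleate dispersion (16 mM, 10 μL) in 0.05 M phosphate buffer pH 7.4 at 37 °C under air. Initiator was 50 μL of 40 mM AAPH, with 10 μL compound added. Conjugated diene hydroperoxide followed at 234 nm. Trolox as reference.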

Data set [12] relates to Mus musculus. In words: Neuroprotective activity in C57BL/6 mouse model of transient middle cerebral artery occlusion-induced ttransient focal cerebral ischemia assessed decrease in size of ischemic lesion at 2 mg/kg, ip measured after 48 hrs post dose relative to control. Format: functional. On the set-up: scale not given: the % may be the effect or the level left. The procedure, abridged:
as §2

The subject of data set [13] is Mus musculus. Put plainly: Neuroprotective activity in C57BL/6 mouse model of ischemia-induced cerebral ischemia model assessed as reduction in apoptosis in cortical region at 1.5 mg/kg, ip administered at onset of reperfusion period and measured at 5 days reperfusion post ischemia by TUNNEL assay relative to control. The data set is classed as functional. On the set-up: scale not given: the % may be the effect or the level left.

The test system of data set [14] is Mus musculus. Put plainly: Neuroprotective activity in C57BL/6 mouse model of transient middle cerebral artery occlusion-induced ttransient focal cerebral ischemia assessed decrease in motor deficit at 1.5 to 2 mg/kg, ip measured after 48 hrs post dose by grip strength Test. Format: functional, organism-based. The procedure, abridged: as §2
Data set [15] relates to Mus musculus. Put plainly: Neuroprotective activity in C57BL/6 mouse model of ischemia-induced cerebral ischemia model assessed reduction in neuronal cell death in cortical region at 1.5 mg/kg, ip administered at onset of reperfusion period and measured at 5 days reperfusion post ischemia by Fluoro-Jade-staining assay based relative to control. Format: functional. On the set-up: scale not given: the % may be the effect or the level left.

Data set [16] has as its system Mus musculus. Put plainly: Neuroprotective activity in C57BL/6 mouse model of transient middle cerebral artery occlusion-induced ttransient focal cerebral ischemia assessed decrease in motor deficit by measuring improvement in grip strength at 1.5 to 2 mg/kg, ip measured after 48 hrs post dose by grip strength Test. On the set-up: scale not given: the % may be the effect or the level left. Format: functional. In short, it runs like this:
as §2

Data set [17] relates to Mus musculus. Put plainly: Neuroprotective activity in C57BL/6 mouse model of ischemia-induced cerebral ischemia model assessed as reduction in apoptosis in hippocampal CA1 region at 1.5 mg/kg, ip administered at onset of reperfusion period and measured at 5 days reperfusion post ischemia by TUNNEL assay relative to control. Format: functional. On the set-up: scale not given: the % may be the effect or the level left.

For `COc1ccc2nc(Cl)c(/C=[N+](\[O-])C(C)(C)C)cc2c1`, the Activity result in data set [1] was “Toxic”; in [2], 4%; in [5], 100%; in data set [7] it was 33%; in data set [10], 3%; in data set [11] it was 22%. The Activity in [12] was 44%; in data set [13] it was 84%; in data set [15], 90%; in data set [16] it was 11.8%; in data set [17] it was 39%. The inhibition in vivo at 10 µmol/kg in data set [3] came to 48.5%. In addition, the result in data set [4], in [6], in [9] and in [14] was Active. The viability at 250 µM in data set [8] is 65.9%.
